Source: ChEMBL document CHEMBL1138466, “Isaindigotone derivatives: a new class of highly selective ligands for telomeric G-quadruplex DNA” (J Med Chem, 2009)
Calls of active or inactive are those of the source. No cut-off for these calls is given here.

Legend:
Nucleic Acid [1] = assay: Binding affinity to F10T hairpin duplex DNA assessed as change in melting temperature at 1 uM by FRET assay; type: nucleic-acid assay
Outline: (§1)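 FRET melting of dual-labelled probes (FAM/TAMRA): G-quadruplex F21T or hairpin duplex F10T, 0.2 µM, in 10 mM Tris-HCl pH 7.2 with 60 mM KCl, ligand 1 µM. Emission read at 530 nm (excitation 470 nm) every 1 °C from 37 to 99 °C, with a 30 s hold before each reading. ΔTm is taken relative to the annealed probe without ligand.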

Nucleic Acid [2] = assay: Binding affinity to F21T human telomeric DNA assessed as change in melting temperature at 1 uM by FRET assay; type: nucleic-acid assay; outline: as §1
[3] = Inhibition of human telomerase in human MCF7 cell free extract by TRAP-LIG assay
Outline: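 TRAP-LIG: MCF-7 protein extract (500 ng) extends TS primer in TRAP buffer (pH 8.3, 68 mM KCl) with 125 µM dNTPs and ligand, 20 min at 30 °C. Product purified to remove ligand, then PCR-amplified with ACX primer for 35 cycles. Products resolved on 16% PAGE with silver staining; IC50 computed from band optical density.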

Nucleic Acid [4] = assay: Binding affinity to oligonucleotide HTG21 by florescence titration assay in presence of K+ solution; type: nucleic-acid assay
Outline: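 Fluorescence titration at 25 °C in 10 mM Tris-HCl pH 7.2 with 100 mM KCl. HTG21 DNA added to ligand up to 0–2 µM final, with at least 10 min equilibration after each addition. Excitation at 343 or 353 nm depending on ligand. Binding constant Kb derived from the titration.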

CA46 [5] = assay: Cytotoxicity against human CA46 cells assessed as decrease in population doubling at 0.9 uM after 12 days; type: functional, cell-based
HL-60 [6] = assay: Cytotoxicity against human HL60 cells assessed as decrease in population doubling at 1.8 uM after 12 days; type: functional, cell-based
CA46 [7] = assay: Induction of telomere shortening in human CA46 cells assessed as telomere length at 1.8 uM by telomeric restriction fragment assay; type: functional
Outline: (§2)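 TRF length: HL60 or CA46 cells treated for 16 days with 0.9 or 1.8 µM ligand or 0.1% DMSO. Genomic DNA digested with HinfI/RsaI, run on 0.8% agarose, transferred to nylon membrane and baked at 120 °C for 20 min. Telomeric smears detected by Southern analysis.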

HL-60 [8] = assay: Cytotoxicity against human HL60 cells assessed as decrease in population doubling at 0.9 uM after 12 days; type: functional, cell-based
HL-60 [9] = assay: Cytotoxicity against human HL60 cells at 4.5 uM after 8 days; type: functional, cell-based
HL-60 [10] = assay: Induction of senescence in human HL60 cells assessed as beta galactosidase activity at 0.9 uM for 16 days; type: functional, cell-based
Outline: (§3)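 SA-β-Gal staining: HL60 or CA46 cells treated continuously with 0.9 µM ligand or 0.1% DMSO for 16 days. Fixed in 2% formaldehyde/0.2% glutaraldehyde for 15 min, stained overnight at 37 °C with 1 mg/mL X-gal, then examined by light microscopy (×400). Repeated twice.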

HL-60 [11] = assay: Cytotoxicity against human HL60 cells after 2 days by MTT assay; type: functional, cell-based; settings: HL-60, 48 h
Outline: (§4)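 MTT viability: HL60 or CA46 cells seeded at 1.0 × 10³ per well and exposed to a ligand concentration series for 48 h at 37 °C, 5% CO₂. MTT added for 4 h, then DMSO; absorbance read at 570 nm. Each dose tested in triplicate; IC50 taken from mean OD versus concentration curves.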

CA46 [12] = assay: Cytotoxicity against human CA46 cells after 2 days by MTT assay; type: functional, cell-based; settings: CA46, 48 h; outline: as §4
HL-60 [13] = assay: Induction of telomere shortening in human HL60 cells assessed as telomere length at 1.8 uM by telomeric restriction fragment assay; type: functional; outline: as §2
HL-60 [14] = assay: Induction of telomere shortening in human HL60 cells assessed as telomere length at 0.9 uM by telomeric restriction fragment assay; type: functional, cell-based; outline: as §2
HL-60 [15] = assay: Cytotoxicity against human HL60 cells at 4.5 uM after 12 days; type: functional, cell-based
CA46 [16] = assay: Induction of senescence in human CA46 cells assessed as beta galactosidase activity at 0.9 uM for 16 days; type: functional, cell-based; outline: as §3
Nucleic Acid [17] = assay: Binding affinity to HTG21 DNA assessed as induction of guanine-rich DNA to G-quadruplex structure formation; type: nucleic-acid assay
Outline: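 CD titration: HTG21 5 µM in 10 mM Tris-HCl pH 7.2, without or with 100 mM KCl. Annealed at 90 °C for 5 min, cooled slowly, held at 4 °C overnight. Ligand added at 0–5 mol equiv at 25 °C with at least 13 min equilibration per addition. Spectra recorded 230–450 nm in a 4 mm quartz cuvette.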

Row | ΔTm (Nucleic Acid [1]) [°C] | ΔTm (Nucleic Acid [2]) [°C] | IC50 [3] [µM] | Kb (Nucleic Acid [4]) | Activity (Nucleic Acid [17]) | SMILES | Activity (CA46 [5]) | Activity (HL-60 [6]) | Activity (CA46 [7]) [kilobase] | Activity (HL-60 [8]) | Activity (HL-60 [9]) | Activity (HL-60 [10]) | IC50 (HL-60 [11]) [µM] | IC50 (CA46 [12]) [µM] | Activity (HL-60 [13]) [kilobase] | Activity (HL-60 [14]) | Activity (HL-60 [15]) | Activity (CA46 [16])
1 | 0 | 22 | 9.3 | 9.8 10^6 M-1 | – | O=C(CCN1CCCCC1)Nc1ccc(/C=C2\CCn3c2nc2cc(NC(=O)CCN4CCCCC4)ccc2c3=O)cc1 | – | – | – | – | – | – | – | – | – | – | – | –
2 | 0.1 | 17.6 | 15.2 | 8.1 10^6 M-1 | – | O=C(CCN1CCCCC1)Nc1ccc(/C=C2\CCn3c2nc2ccc(NC(=O)CCN4CCCCC4)cc2c3=O)cc1 | – | – | – | – | – | – | – | – | – | – | – | –
3 | 0.4 | 17.6 | 9 | 7.2 10^6 M-1 | – | O=C(CCN1CCCC1)Nc1ccc(/C=C2\CCn3c2nc2ccc(NC(=O)CCN4CCCC4)cc2c3=O)cc1 | – | – | – | – | – | – | – | – | – | – | – | –
4 | 0.1 | 21.9 | 7.8 | 10.1 10^6 M-1 | Active | O=C(CCN1CCCC1)Nc1ccc(/C=C2\CCn3c2nc2cc(NC(=O)CCN4CCCC4)ccc2c3=O)cc1 | Active | Active | 2.3 | Active | Active | Active | 33 | 29 | 1.1 | Active | Active | Active

Row | SMILES | ΔTm (Nucleic Acid [1]) [°C] | ΔTm (Nucleic Acid [2]) [°C] | IC50 [3] [µM] | Kb (Nucleic Acid [4]) | Activity (Nucleic Acid [17]) | Activity (CA46 [5]) | Activity (HL-60 [6]) | Activity (CA46 [7]) [kilobase] | Activity (HL-60 [8]) | Activity (HL-60 [9]) | Activity (HL-60 [10]) | IC50 (HL-60 [11]) [µM] | IC50 (CA46 [12]) [µM] | Activity (HL-60 [13]) [kilobase] | Activity (HL-60 [14]) | Activity (HL-60 [15]) | Activity (CA46 [16])
5 | CN(C)CCCNc1c2ccccc2nc2c1[nH]c1ccccc12 | 5.7 | 10.4 | – | – | – | – | – | – | – | – | – | – | – | – | – | – | –
